Source: PubChem BioAssay
Only some compounds are listed: those with a hit (about 1.3% of all), similar ones and a draw of the others.
VLA-4 inh: inhibition in human VLA-4 binding assay, primary screen, VLA-4 allosteric modulator project, MLPCN library, flow cytometry, VLA-4 expressing cells. 0.2% of 330,000 active. inhibition, % (about 7 µM as worked out from the volumes in the protocol). ligand binding flow cytometry. Integrin alpha-4 (Homo sapiens), P13612; in the data active = inhibition above about 50%
procasp3 activ: activators of human procaspase-3 D3A mutant, primary screen, biochemical, absorbance, PC-3 D3A mutant, single concentration | Caspase-3 (Homo sapiens), P42574 | recombinant procaspase-3 D3A, Ac-DEVD-pNA absorbance 405 nm | activation, % at 8.5 µM | 0.11% of 330,000 active;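 active = activation above the mean of all tested compounds plus 3 SD, cut at about 21% in these data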;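 also: 0% = DMSO alone and 100% = DMSO wells spiked with extra 5 µM PC-3 D3A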
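Assay system – Procaspase-3 D3A mutant · Benchmarks – DMSO low control, extra-enzyme high control · Technique – 405 nm absorbance of p-nitroaniline, reads at 0 and 120 min · Doses – 8.5 µM nominal · Measure – % activation between DMSO and enzyme-spiked controls · Also added – Ac-DEVD-pNA chromogenic peptide substrate · Schedule – 1 h compound preincubation, 2 h substrate hydrolysis at 25 °C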
procasp7 counter: procaspase-7 activators, primary screen, counter-screen for procaspase-3 activator project, biochemical, absorbance, HTS, human | activation, % at 8.5 µM | AID 463210, 2010 | 0.093% of 330,000 active | recombinant procaspase-7, Ac-DEVD-pNA absorbance 405 nm; D23A/D198A/D206A triple mutant, cannot self-cleave; scale: DMSO 0, 5 µM enzyme 100;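 active = percent activation above the screen-wide mean plus 3 SD, cut at about 25% in these data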
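Material: Procaspase-7 triple mutant (PC-7 D3A) | Quantity: 2 µM procaspase-7 mutant as dispensed | Reagent: DEVD-pNA substrate | Times: 1 h preincubation, 2 h reaction | Technique: 405 nm absorbance of p-nitroaniline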
JMJD2C inh: inhibitors of GASC-1 histone demethylase, primary screen, biochemical, fluorescence, DELFIA europium. Lysine-specific demethylase 4C (Homo sapiens), Q9H3R0. GST-JMJD2C(1-420) H3K9me3 demethylation. inhibition, % at 2.35 µM. 0.069% of 330,000 active;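 active = more than half of a compound's replicate wells show inhibition beyond 50%, single wells judged on their own value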;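 also: signal counts dimethyl H3K9 product captured on neutravidin plate; 0% = median of DMSO wells and 100% = 0.3 times that DMSO median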
GRK2 aptamer HTS: compounds blocking aptamer binding on GRK2 – biochemical, human GRK2, bead flow cytometry, HTS, primary screen. Beta-adrenergic receptor kinase 1 (Homo sapiens), P25098. FAM-aptamer displacement from GRK2. inhibition of aptamer binding, % at 10 µM. 0.59% of 330,000 active;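 active = inhibition of aptamer binding above 40%, roughly 3 SD of noise, on plates passing a quality check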;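 also: median bead fluorescence of bound FAM aptamer so fluorescent compounds give negative values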
Target sequence (P25098 whole entry, looked up): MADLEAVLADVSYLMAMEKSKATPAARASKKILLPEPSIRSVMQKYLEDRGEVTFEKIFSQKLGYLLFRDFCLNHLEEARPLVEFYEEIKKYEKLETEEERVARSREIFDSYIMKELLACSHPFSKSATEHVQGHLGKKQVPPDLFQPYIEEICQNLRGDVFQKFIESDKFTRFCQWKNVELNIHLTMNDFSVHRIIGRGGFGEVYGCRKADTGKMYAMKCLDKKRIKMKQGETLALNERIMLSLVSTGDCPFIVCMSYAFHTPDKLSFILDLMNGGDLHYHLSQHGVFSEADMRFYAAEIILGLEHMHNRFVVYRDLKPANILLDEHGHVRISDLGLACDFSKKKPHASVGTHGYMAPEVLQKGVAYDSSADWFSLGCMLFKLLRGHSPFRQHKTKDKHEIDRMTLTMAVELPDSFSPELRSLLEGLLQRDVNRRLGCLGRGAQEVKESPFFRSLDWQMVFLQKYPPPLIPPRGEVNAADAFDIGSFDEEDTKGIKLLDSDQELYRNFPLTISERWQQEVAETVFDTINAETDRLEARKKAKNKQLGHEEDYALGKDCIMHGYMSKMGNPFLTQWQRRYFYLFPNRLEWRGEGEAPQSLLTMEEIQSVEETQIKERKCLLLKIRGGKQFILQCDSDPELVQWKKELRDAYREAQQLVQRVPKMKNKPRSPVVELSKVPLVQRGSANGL
Lipid droplet: inhibitors of hepatocyte lipid droplet formation, primary screen, imaging, high-throughput imaging, BODIPY stain | 0.4% of 240,000 active | AML12 mouse hepatocytes, oleate lipid droplets | inhibition, % at 6.5 µM;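 active = lipid droplet intensity inhibited by at least 50%, with more than 500 cells counted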
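System: AML12 hepatocytes (mouse). Probe or stimulus: oleic acid at 100 µM to induce lipid droplet formation. Times: overnight treatment with compound plus oleate. Detection: Image-based BODIPY and DAPI two-channel analysis. Evaluation: percent inhibition of filter-corrected integrated lipid droplet intensity per well.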
An asterisk follows results filed as active; / = no result given.

SMILES	VLA-4 inh	procasp3 activ	procasp7 counter	JMJD2C inh	GRK2 aptamer HTS	Lipid droplet
COc1cc(/C=N/NC(=O)C(=O)/C=C2\NC3(CCCC3)Cc3ccccc32)ccc1O	20	-7	-13	-32	2	-2
COc1ccc(-c2nnc(NC(=O)c3ccc(S(=O)(=O)N(C)CC4CCCO4)cc3)o2)c(OC)c1 (stereo unspecified)	15	6	3	-15	0	-17
Cc1cccc(C(=O)N/N=C/C(C)Cc2ccc3c(c2)OCO3)c1 (stereo unspecified)	9	-2	6	67*	3	-2
Clc1cccc(Cl)c1Cn1c(-c2cccnc2Cl)nc2ccccc21	0	-4	2	52*	2	/
Cc1ccc(C(=O)N2CCN(c3ccccn3)CC2)cc1	-9	-7	10	5	0	1
O=C(NCCCn1ccnc1)/C(=C\c1cccnc1)NC(=O)c1cccc(Br)c1	5	0	-11	-2	66*	16
COc1cc2c(cc1OC)C(COc1cc(C)cc(C)c1)N(C(C)=O)CC2 (stereo unspecified)	7	3	-3	0	3	-28
CC(C)[C@H](NS(=O)(=O)c1ccccc1)C(=O)OCC(=O)Nc1cccc(S(N)(=O)=O)c1	31	-2	12	0	71*	/
Cc1cc(C)c(NC(=O)COc2cccnc2[N+](=O)[O-])c(C)c1	1	5	17	1	0	/
CCn1cc(C(=O)NCCCO)c(=O)c2cc(F)c(N3CCN(C)CC3)cc21	9	-1	13	0	0	/
Cc1ccccc1CNC(=O)Cn1ccc2cc(S(=O)(=O)N3CCCCCC3)ccc21	9	-1	-5	-11	3	-2
O=C(O)CCc1ccccc1OC(=O)c1ccccc1	7	-2	-2	-7	1	-12
O=C(NC1CCc2ccccc21)c1cc(COc2cncc(Cl)c2)on1 (stereo unspecified)	-2	0	9	60*	23	13
CCc1ccc(CN2CCN(S(=O)(=O)Cc3ccccc3)CC2)cc1	0	-2	2	-4	5	-1
Cc1ccc2c(c1)N(C(=O)CCC(=O)Nc1ccccc1Cl)CC(C)O2 (stereo unspecified)	7	-5	3	1	0	-1
CSCCC(NC(=O)c1ccccc1Cl)C(=O)Nc1cccc(S(=O)(=O)N2CCCC2)c1 (stereo unspecified)	6	3	2	18	0	/
O=C(Nc1nc2ccccc2s1)c1ccc(OCC2CCCO2)cc1 (stereo unspecified)	/	6	-5	-8	0	52*
C=C(C)C(=O)Nc1cccc(C2=NOC3(C2)C[C@@H](C(N)=O)N(C(=O)c2ccc(OC)cc2)C3)c1 (stereo partly specified)	4	2	-8	-7	95*	/
Cc1nn(C)c(N)c1C(O)(c1nccn1C)C(F)(F)F (stereo unspecified)	-8	3	1	81*	0	/
CCN(CC)C(=O)[C@H]1C[C@H](CC(=O)NCc2ccco2)C(=O)N2CCc3c([nH]c4cc(CCC(=O)N(C)C)ccc34)[C@]12C	/	1	-1	/	51*	/
C[C@H](CO)N1C[C@H](C)[C@@H](CN(C)S(=O)(=O)c2ccc(F)cc2)Oc2ccc(NC(=O)C3CC3)cc2C1=O	9	-4	0	62*	2	/
Cc1ccc(-c2csc(NC(=O)c3c(C)noc3C)n2)s1	-13	6	-8	-3	3	/
CCCNC(=O)C(Cc1ccc(F)cc1)NC(=O)c1ccc(C#N)cc1 (stereo unspecified)	0	11	9	6	3	/
CCCCCCCNC(=O)C1(CC2CC(c3ccc(Cl)cc3)=NO2)CCN(C(=O)c2ccccc2)CC1 (stereo unspecified)	26	-3	-3	-1	0	0
CC[C@]12c3[nH]c4cc(-c5ccco5)ccc4c3CCN1C(=O)[C@@H](CC(=O)NCCc1ccccn1)C[C@@H]2C(=O)N1CCN(C(=O)c2ccco2)CC1	/	0	4	/	43*	/
SMILES	VLA-4 inh	procasp3 activ	procasp7 counter	JMJD2C inh	GRK2 aptamer HTS	Lipid droplet
CC[C@]12c3[nH]c4cc(CCC(=O)N(C)C)ccc4c3CCN1C(=O)[C@@H](CC(=O)NCCC1=CCCCC1)C[C@@H]2C(=O)N1CCN(C(=O)c2ccco2)CC1	/	11	-1	/	43*	/
Cc1cc(C(=O)N2CCc3c([nH]c4ccccc34)C2c2cccc(Cl)c2)nn1C (stereo unspecified)	-5	1	3	8	1	67*
Cn1nc(C(F)(F)F)c(-c2cccc(C(F)(F)F)c2)c1NC(=O)c1ccco1	1	-4	-4	0	1	21
COc1ccc(-c2cc(-c3ccccc3)nc(N3CCCC3)n2)cc1OC	10	10	27*	7	4	21
CCCCOC(=O)c1ccc(NC(=O)/C=C/c2cccs2)cc1	9	2	-4	1	3	65*
COc1ccc(-n2c(=O)[nH]cc(C(=O)Nc3ccc4c(c3)OCCO4)c2=O)cc1	7	0	1	2	3	/
CN(C(=O)CCN1C(=O)S/C(=C\c2ccccc2)C1=O)C1CCS(=O)(=O)C1 (stereo unspecified)	4	-6	-13	-3	3	0
Cn1c(SCC(=O)N2CCCC2=O)nnc1-c1ccccc1F	15	6	10	55*	0	1
CCC(CO)Nc1ccc(-c2nn(C)c(=O)c3ccccc23)cc1[N+](=O)[O-] (stereo unspecified)	2	-2	6	-12	0	-1
CCOC(=O)C1=C(C)c2ccccc2N(C(=O)OC)C1(C)C(=O)OCC (stereo unspecified)	/	0	0	/	2	/
CC[C@]12c3[nH]c4cc(CCC(=O)N(C)C)ccc4c3CCN1C(=O)[C@@H](CC(=O)NCc1ccco1)C[C@@H]2C(=O)N1CCN(C(=O)C2CC2)CC1	/	5	5	/	45*	/
Cc1ccc(SCc2c(C(=O)N/N=C/c3ccccc3)nnn2-c2nonc2N)cc1	10	7	-1	-17	1	0
CCn1c(=O)c(C(=O)Nc2nc3ccccc3[nH]2)c(O)c2ccccc21	5	3	10	-2	81*	/
O=C(/C(Br)=C/Nc1cc(Cl)ccc1Cl)C(F)(F)F	3	-5	4	6	86*	3
Cc1cccc(N(C(=O)c2snc(C(N)=O)c2N)C(C(=O)NCC2CCCO2)c2ccc(N(C)C)cc2)c1C (stereo unspecified)	12	-4	-8	4	99*	6
